FID counter: displaces DNA intercalator in HCV helicase counter-screen. DNA fluorescent intercalator displacement, fluorescence. inhibition, % at 7.9 µM. 290,000 tested, 0.17% active. AID 1845; in the data active = inhibition above about 37%;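 also: 0% = vehicle and 100% = reference compound; higher means more ethidium bromide displaced from hairpin DNA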
RBBP9 inh: blocks human serine hydrolase RBBP9; recombinant RBBP9, FP-Rh probe fluorescence polarization; 220,000 tested, 0.2% active; O75884; inhibition, % at 7.94 µM;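 active = inhibition above the campaign mean of all tested compounds plus 3 SD, cut at about 14% in these data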;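 also: plate controls were DMSO wells with RBBP9 for no effect and wells lacking RBBP9 protein for full effect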
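System: RBBP9 protein / Buffer or medium: Tris/NaCl buffer pH 8.0 with 0.1% Pluronic / Probe or stimulus: Serine-hydrolase probe FP-Rh, 375 nM pre-mixing / Dosing: 7.94 µM single dose, 0.794% DMSO / Times: enzyme-compound preincubation 30 min, then probe labeling 45 min, 25 °C / Technique: fluorescence polarization (mP), excitation 525 nm, emission 598 nm / Replication: singlicate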
Wee1 stabilizer: blocks degradation of human Wee1 kinase. P30291. HeLa Luc-Wee1K328M stability, luciferase luminescence; 100% = proteasome inhibitor MG132 effect. reporter increase, % at 5 µM. 220,000 tested, 1.2% active. AID 1321;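 active = activation above the mean of all tested compounds plus 3 SD, set per screening run, cut at about 8.8% in these data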;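 also: cells exposed to compound for 20 h before luminescence read; 0% = DMSO alone and 100% = MG132 at 30 µM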
Rad51 HR inh: Rad51 (human) homologous recombination inhibition. Q06609. AID 1385. inhibition, % at 10 µM. hRad51 DNA strand exchange, fluorescence dequenching. 200,000 tested, 0.085% active;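 active = inhibition above 40% at the single screening dose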;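 also: 0% = DMSO control wells and 100% = blanks with heterologous ssDNA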
Target sequence (Q06609 whole entry, looked up): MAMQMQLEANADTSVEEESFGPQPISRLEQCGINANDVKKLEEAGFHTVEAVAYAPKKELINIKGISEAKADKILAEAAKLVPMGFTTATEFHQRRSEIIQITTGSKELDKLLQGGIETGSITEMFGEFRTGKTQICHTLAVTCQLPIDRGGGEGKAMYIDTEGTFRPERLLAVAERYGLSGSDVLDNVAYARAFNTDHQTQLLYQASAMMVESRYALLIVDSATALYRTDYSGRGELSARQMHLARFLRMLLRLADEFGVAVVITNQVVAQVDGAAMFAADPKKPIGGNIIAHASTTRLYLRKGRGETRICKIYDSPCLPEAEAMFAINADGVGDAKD
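Test system – preformed human Rad51 ssDNA filaments · Reagent – Donor/quencher-labelled 47-bp dsDNA substrate · Incubation – 37 °C 15-min filament assembly, 30-min compound preincubation, 15-min exchange · Signal – FRET fluorescence dequenching, excitation 485 nm, emission 520 nm · Read-out – percent inhibition from fluorescence, normalised to plate control and blank means · Benchmarks – plate control and blank wells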
Active calls of the source: *; . = not tested or not shown. Only some compounds are listed: those with a hit (about 1.2% of all), similar ones and a draw of the others.

SMILES | FID counter | RBBP9 inh | Wee1 stabilizer | Rad51 HR inh
O=C(O)c1ccc(-c2nc(-c3ccccc3)cs2)cc1 | -25.9 | -7.7 | 9.6* | -1.8
COc1ccc(-c2nn(-c3ccccc3)cc2/C=N/NC(N)=S)cc1OC | -35.0 | -6.5 | 7.2 | -1.9
O=C(CNC(=O)c1cccs1)NCC(=O)OCc1c(F)cccc1Cl | -4.4 | -2.4 | 9.0* | 12.5
CC(=O)c1cc(CN2CCN(CC=C(C)C)C(CCO)C2)cs1 (configuration not stated) | 0.2 | 4.2 | 2.2 | -14.1
O=C(Nc1ccc(C2=NCCN2)cc1)c1ccc(C(=O)Nc2ccc(C3=NCCN3)cc2)c(Cl)c1 | 36.7* | -4.9 | -1.2 | 33.0
CN(C)S(=O)(=O)c1cccc(NC(=O)COC(=O)c2cccc(S(=O)(=O)N3CCc4ccccc4C3)c2)c1 | 1.7 | 7.5 | 10.6* | -25.7
CC(C)c1ccc(/C=C2\SC(N3CCOCC3)=NC2=O)cc1 | -33.3 | -5.1 | 9.2* | .
COc1cc2nc(C)sc2cc1SC | 2.5 | -8.4 | -1.1 | -9.0
Cc1ccc2nc(-c3ccc(NC(=O)COC(=O)c4ccc(Br)o4)cc3)sc2c1 | -1.2 | 8.2 | 7.3 | -12.5
CC(=O)c1cccc(NC(=O)C(C)OC(=O)CNC(=O)c2ccc(C)s2)c1 (configuration not stated) | -5.7 | -1.2 | 9.2* | 9.8
O=C(OCC(=O)c1c[nH]c2ccccc12)C1=COCCO1 | -1.9 | -2.6 | 10.8* | -1.8
CC(C)(C)c1[nH]nc2c1C(c1cccnc1)C(C#N)=C(N)O2 (configuration not stated) | -4.0 | -4.6 | 9.9* | 5.0
COc1ccc(CCNC(=O)C2CCN(c3nccc(C)n3)CC2)cc1 | -19.5 | -10.3 | -0.4 | 29.2
Cc1ccc(C)c(N2CCN(CCCNC(=O)Cn3cccc3C(=O)c3ccccc3C)CC2)c1 | 37.9* | -5.9 | 1.6 | 12.5
CCCCNS(=O)(=O)c1ccc2nc(-c3cccnc3)cc(C(=O)NC(C)CC)c2c1 (configuration not stated) | -5.2 | -1.6 | -0.3 | .
Cn1c(=O)c2ccccc2n(CC(=O)NCCC2=CCCCC2)c1=O | -11.5 | . | . | .
O=C(CCc1ccccc1)Nc1ccc2c(c1)OCO2 | -2.7 | . | . | .
Cn1ncc2c(NNC(=O)c3ccccc3Cl)ncnc21 | -2.8 | -5.6 | 9.3* | -7.7
CCCN(CCC)CCCNC(=S)Nc1ccc2nc(N3CCN(C)CC3)cc(C)c2c1 | 44.5* | 3.0 | -0.6 | 20.2
Cc1nc(NC(=O)CN2CCN(c3cccc(Cl)c3)CC2)sc1C(=O)N(C)C | -33.8 | . | . | .
CCC(OC(=O)c1nsc(Cl)c1Cl)C(=O)NC(C)(C)C (configuration not stated) | -4.5 | -5.6 | -1.6 | 4.2
O=C(c1ccc(F)cc1)N1CCN(c2cc(N3CCCCC3)c(F)cc2[N+](=O)[O-])CC1 | -5.3 | 6.4 | -0.6 | 3.9
O=C(/C(=C/c1cccnc1)n1ccnc1)c1ccc(Cl)cc1Cl | -7.3 | -2.4 | -2.4 | 1.2
